Screening data (PubChem)
In the library only some 1.8% were active in any assay of this set; here they are far more common.
hiPSC survival: enhancers of single-cell hiPSC survival, primary screen, ATPlite luminescence; 100% = ROCK inhibitor wells, 0% = DMSO; survival enhancement, % at 20 µM; 360,000 compounds, 0.044% hits; AID 602274, 2012; in the data active = survival enhancement above about 18%;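 also: cells exposed to compounds for 16 hours before the ATP read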
Jurkat NFkB inh: inhibitors of induced NF-kB luciferase reporter, primary screen, TCR NF-kB activation inhibitor project, cell-based, luminescence, uHTS | Jurkat, PMA/ionomycin-induced NF-kB luciferase reporter | inhibition, % at 4 µM | 330,000 compounds, 0.53% hits | AID 435003, 2010; in the data active = inhibition above about 50%
Lipid droplet: inhibitors of hepatocyte lipid droplet formation, primary screen, imaging, high-throughput imaging, BODIPY stain; AML12 mouse hepatocytes, oleate lipid droplets; inhibition, % at 6.5 µM; AID 1656, 2009; 240,000 compounds, 0.4% hits;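 active = lipid droplet intensity inhibited by at least 50%, with more than 500 cells counted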
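Assay system: AML12 mouse liver cells | Compound: 6.5 µM single-point dosing | Schedule: Overnight exposure | Technique: Fluorescence imaging, 20x objective, two fields per well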
Gli-Sufu block: Gli-Sufu pathway antagonists, primary screen, luciferase luminescence, Sufu-KO-LIGHT cells, uHTS. inhibition, % at 5 µM. 340,000 compounds, 0.74% hits. Sufu-KO-LIGHT fibroblasts, Gli luciferase reporter luminescence. AID 588413, 2011;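 active = inhibition above about 55%, limit read from the data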
H9c2 TAG inh: inhibitors of triacylglycerol accumulation, primary screen, cell-based, uHTS, fluorescence, H9c2. 230,000 compounds, 0.66% hits. inhibition, % at 12.5 µM. H9c2 cells, Nile Red lipid (TAG) fluorescence; cells loaded with 200 µM oleic acid;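 active = pattern-corrected inhibition of lipid staining of at least 50% with the nuclear-stain viability signal not falling by more than 50%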
697 NFkB inh: inhibitors of PMA/ionomycin-induced NF-kB reporter, 697 cells, primary screen, B-cell NF-kB inhibitor project, cell-based, luminescence, uHTS | inhibition, % at 4 µM | 697 B-cell NF-kB luciferase reporter, 16 h | 330,000 compounds, 0.33% hits; in the data active = inhibition above about 35%
Gli-Sufu confirm: Gli-SUFU pathway antagonists, confirmation, single concentration, luciferase luminescence, Sufu-KO-LIGHT cells; shares compounds with Gli-Sufu block; Gli luciferase reporter; inhibition, % at 5 µM; 2,500 compounds, 40% hits; AID 602428, 2012;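 active = mean inhibition at 5 µM reaching about 45%, limit read from the data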
Gli cytotox: cytotoxicity in Sufu-KO-LIGHT cells, confirmation, cytotoxicity control for Gli-SUFU antagonist project, cell-based, ATP luminescence, single concentration. shares compounds with Gli-Sufu block. cytotoxicity, % at 5 µM. 2,500 compounds, 32% hits;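 active = mean cytotoxicity at 5 µM above about 25%, limit read from the data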;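 also: cells exposed to compound overnight for roughly 16 to 18 hours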
Wnt3a counter: Wnt3a reporter signal inhibition, confirmation, counter-screen for Gli-SUFU antagonist project, Wnt-LIGHT cells, luminescence, single concentration | inhibition, % at 6.25 µM | 2,500 compounds, 20% hits | Wnt3a-driven luciferase reporter | shares compounds with Gli-Sufu block;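 active = mean inhibition above about 25%, limit read from the data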
Of the large screens only hits and unclear results are named; the others gave an inactive call (follow-up assays come after a bar, where shown).

CCN(c1ccc(C)cc1C)S(=O)(=O)c1nnc(NC(=O)C(C)(C)C)s1	none (no result: H9c2 TAG inh)
Cc1ccc(C)c(N2C(=O)CC(Cc3ccccc3)C2=O)c1 (stereo not drawn)	none (no result: H9c2 TAG inh)
CCCN1CCN(CCCNC(=S)Nc2ccc(OC)cc2)CC1	none (no result: H9c2 TAG inh)
COc1cc(CCC(=O)Nc2ccc(C)c(S(=O)(=O)N3CCCCCC3)c2)cc(OC)c1OC	none (no result: Lipid droplet) | Gli-Sufu confirm inactive | Gli cytotox inactive | Wnt3a counter inactive
Cc1cc(C)nc(NC(=O)c2cc3ccccc3o2)n1	none (no result: Lipid droplet, H9c2 TAG inh)
COC(=O)c1sc(NC(=O)c2cc(-c3ccccc3)nc3ccccc23)c(C#N)c1C	Gli-Sufu block 69 (no result: Lipid droplet) | Gli-Sufu confirm 82 | Gli cytotox 31 | Wnt3a counter 62
Cc1ccccc1CCNC(=O)Cn1nc(C)c2c(C)n(-c3ccccc3)nc2c1=O	none (no result: H9c2 TAG inh)
CCOC(=O)CC1C(=O)NCCN1c1nc2c(C)cccn2c(=O)c1/C=C1\SC(=S)N(CC(C)C)C1=O (stereo not drawn)	none (no result: hiPSC survival, Jurkat NFkB inh, Gli-Sufu block, H9c2 TAG inh, 697 NFkB inh)
CCCCCCCNC1=CC(=O)CC(c2ccccc2)C1 (stereo not drawn)	Gli-Sufu block 58.5 (no result: H9c2 TAG inh) | Gli-Sufu confirm 51.5 | Gli cytotox inactive | Wnt3a counter inactive
Cc1ccc(-c2n[nH]c(Cc3ccccc3)n2)cc1	none (no result: H9c2 TAG inh)
COc1ccc(NC(=O)Nc2cc(C)ccc2OC)cc1	none
CC1(C)CC(N2CCCCC2)=CC(=[N+]2CCCCC2)C1	Gli-Sufu block 83.7 | Gli-Sufu confirm 87.2 | Gli cytotox 46.5 | Wnt3a counter 47.6
Cc1nc2ncccn2c1-c1csc(Nc2ccc(N(C)C)cc2)n1	Lipid droplet inconclusive, Gli-Sufu block 62 (no result: Jurkat NFkB inh, 697 NFkB inh) | Gli-Sufu confirm 57 | Gli cytotox 45 | Wnt3a counter inactive
CC1CCCC=CC2CC(OC(=O)CN(C)C)CC2C(O)C=CC(=O)O1 (stereo not drawn)	Gli-Sufu block 60 (no result: Jurkat NFkB inh, Lipid droplet, 697 NFkB inh) | Gli-Sufu confirm 86 | Gli cytotox 38 | Wnt3a counter 88
Nc1nc(CSc2n[nH]c(-c3ccccc3)n2)nc(Nc2ccccc2)n1	none
CN1CC(c2ccccc2)Oc2ccccc2C1=S (stereo not drawn)	none (no result: Lipid droplet)
CCOC(=O)c1oc2ccccc2c1NC(=O)C1CCCCC1	Gli-Sufu block 97 (no result: H9c2 TAG inh) | Gli-Sufu confirm inactive | Gli cytotox inactive | Wnt3a counter inactive
c1ccc(Cn2c[n+](Cc3ccccc3)cn2)cc1	none
CC(=O)N1CC(C)Sc2ccc(S(=O)(=O)NCc3ccc(Cl)cc3)cc21 (stereo not drawn)	none (no result: H9c2 TAG inh)
O=C(COc1ccc(Cl)cc1)Nc1ccc2oc(-c3ccncc3)nc2c1	none
CN1CCN(/N=C/c2nc(-c3ccccc3)n3ccccc23)CC1	none | Gli-Sufu confirm inactive | Gli cytotox inactive | Wnt3a counter inactive
Cc1ccc2nc(Nc3nc(-c4ccccc4)cc(=O)[nH]3)nc(C)c2c1	none (no result: Lipid droplet)
c1ccc(-c2nn(-c3ccccc3)[n+](-c3ccccc3)n2)cc1	Gli-Sufu block 63 (no result: Jurkat NFkB inh, Lipid droplet, 697 NFkB inh) | Gli-Sufu confirm 67 | Gli cytotox inactive | Wnt3a counter 33
CC1=C(C(=O)Nc2ccc(Cl)cc2)C2(CCCCC2)C(C(N)=O)C(=S)N1 (stereo not drawn)	none (no result: hiPSC survival, Gli-Sufu block, H9c2 TAG inh)
COc1ccc(NC(=O)CSCC(=O)N2c3ccccc3CCc3ccccc32)cc1	Gli-Sufu block 66 | Gli-Sufu confirm inactive | Gli cytotox inactive | Wnt3a counter inactive
COc1ccc(OC)c(C2=Nn3c(nnc3-c3cc(OC)c(OC)c(OC)c3)SC2)c1	none (no result: Lipid droplet, H9c2 TAG inh)
COc1ccc(-n2c(N)c(C(=O)Nc3c(C)n(C)n(-c4ccccc4)c3=O)c3nc4ccccc4nc32)cc1	none
Cc1ccc2c(c1)N(C(=O)CCC(=O)NC1CCCCCC1)CC(C)O2 (stereo not drawn)	none
O=C(c1ccccc1Cl)N1CCC(N2CCC(C(=O)N3CCCC3)CC2)CC1	Gli-Sufu block 92.2 (no result: H9c2 TAG inh) | Gli-Sufu confirm inactive | Gli cytotox inactive | Wnt3a counter inactive
Cc1ccc(CNC(=O)C23CN(Cc4ccccc4)CC2C(c2ccc([N+](=O)[O-])cc2)=NO3)o1 (stereo not drawn)	Gli-Sufu block 98.3 (no result: Lipid droplet) | Gli-Sufu confirm inactive | Gli cytotox inactive | Wnt3a counter inactive
CCc1nc(CN2CCCC(C(=O)c3ccc4c5c(cccc35)CC4)C2)c(C)[nH]1 (stereo not drawn)	none | Gli-Sufu confirm inactive | Gli cytotox inactive | Wnt3a counter inactive
CC(C)[C@@H]1CC[C@@H](C)C[C@H]1OC(=O)C[n+]1cc(-c2ccc(Cl)cc2)n2c1CCCCC2	Gli-Sufu block 66, H9c2 TAG inh 80 | Gli-Sufu confirm 77 | Gli cytotox 35 | Wnt3a counter inactive
COc1ccc(-c2c[n+](CC(=O)OC3CC(C)CCC3C(C)C)c3n2CCC3)cc1 (stereo not drawn)	Gli-Sufu block 90 | Gli-Sufu confirm 89 | Gli cytotox 26 | Wnt3a counter inactive
COc1cc(OC)c(CN2CCC(Cc3ccccc3)CC2)cc1Br	none (no result: H9c2 TAG inh) | Gli-Sufu confirm inactive | Gli cytotox inactive | Wnt3a counter inactive
COCc1c(C(=O)N2CCN(c3ccccc3C)CC2)oc2ccccc12	none (no result: Lipid droplet)
COc1cc(N=Nc2ccc3ccccc3c2)ccc1O	none (no result: H9c2 TAG inh)
O=C(N/N=C\c1cc(Cl)ccc1O)c1ccc(S(=O)(=O)N2CCCCC2)cc1	Gli-Sufu block 73.3 (no result: H9c2 TAG inh) | Gli-Sufu confirm 77.9 | Gli cytotox 37.2 | Wnt3a counter 60.5
Cc1cc(C)cc(N(CC(=O)NC2CCCC2)C(=O)CCC(=O)Nc2cc(C)ccn2)c1	none (no result: H9c2 TAG inh)
COc1cccc(Cn2c(-c3cccs3)noc2=O)c1	Gli-Sufu block 99 (no result: H9c2 TAG inh) | Gli-Sufu confirm inactive | Gli cytotox inactive | Wnt3a counter inactive
CCCOc1ccccc1C1CC(=O)Nc2cc3c(cc21)OCCO3 (stereo not drawn)	Gli-Sufu block 65.9 | Gli-Sufu confirm 65.3 | Gli cytotox 59.9 | Wnt3a counter inactive
CC(C)C(NC(=O)OCc1ccccc1)C(=O)N1CCOCCOCCOCC1 (stereo not drawn)	none
CCN1CCN(c2ccccc2NC(=O)c2ccc(-n3cccn3)cc2)CC1	none (no result: Lipid droplet)
COc1ccc(C)cc1NC(=O)CCN1CC(C)OC(C)C1 (stereo not drawn)	none
CCN1CCN(C(=O)/C=C/c2ccc(OC)cc2)CC1	Gli-Sufu block 60 (no result: H9c2 TAG inh) | Gli-Sufu confirm inactive | Gli cytotox 27 | Wnt3a counter inactive
